ChEMBL document CHEMBL1147872, “Syntheses of new tetrasubstituted thiophenes as novel anti-inflammatory agents” (Eur J Med Chem, 2007)
Values after ≈ are worked out from the molar mass of the structure shown. Active and inactive are the calls of the source. The calls are words filed in the database; no cut-off is given here.

What was measured:
Type in all cases: functional
Mus musculus = assay: Analgesic activity in Albino mouse assessed as protection against acetic acid-induced writhing at 10 mg/kg, ip within 30 mins; details: route intraperitoneal
Procedure, shortened: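 Mice (20–25 g, either sex) starved 16 h, six per group, given 10 mg/kg i.p.; vehicle control received 1% DMSO at 0.5 ml/100 g. After 1 h, 0.1 ml of 3% acetic acid was given. Writhes were counted over 30 min, and the group mean was expressed as % inhibition versus control. Student's t-test was used.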

[1] = Antioxidant activity assessed as nitric oxide radical scavenging activity at 10 ug/ml after 150 mins
Procedure, shortened: (§1)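 Sodium nitroprusside (10 mmol) in PBS at physiological pH was incubated with sample at 25 °C for 150 min in a 3 ml reaction. Aliquots taken every 30 min were mixed 1:1 with Griess reagent (1% sulphanilamide, 0.1% naphthylethylenediamine in 2% H3PO4), and absorbance was read at 546 nm. Runs were done in triplicate, and % scavenging was calculated against the blank.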

Rattus norvegicus [2] = assay: Antiinflammatory activity in Albino rat assessed as protection against carrageenan-induced hind paw oedema at 20 mg/kg, po after 3 hrs
Procedure, shortened: (§2)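 Rats (150–250 g, either sex) were fasted 18 h and grouped in sixes. Compounds or standards were given orally as a suspension in 5% DMSO. After 1 h, 0.1 ml of 1% carrageenin was injected subplantar into the right hind paw. Paw volume was read by mercury plethysmometer at once and at 3 h. % protection = 100(1−Vt/Vc) versus vehicle.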

[3] = Antioxidant activity assessed as nitric oxide radical scavenging activity at 15 ug/ml after 150 mins; procedure, shortened: as §1
[4] = Antioxidant activity assessed as nitric oxide radical scavenging activity at 35 ug/ml after 150 mins; procedure, shortened: as §1
Rattus norvegicus [5] = assay: Antiinflammatory activity in Albino rat assessed as protection against carrageenan-induced hind paw oedema at 40 mg/kg, po after 3 hrs; procedure, shortened: as §2
[6] = Antioxidant activity assessed as nitric oxide radical scavenging activity at 5 ug/ml after 150 mins; procedure, shortened: as §1
[7] = Antioxidant activity assessed as nitric oxide radical scavenging activity at 20 ug/ml after 150 mins; procedure, shortened: as §1
Rattus norvegicus [8] = assay: Antiinflammatory activity in Albino rat assessed as protection against carrageenan-induced hind paw oedema at 10 mg/kg, po after 3 hrs; procedure, shortened: as §2
[9] = Inhibition of nitric oxide radical scavenging activity; procedure, shortened: as §1
[10] = Antioxidant activity assessed as nitric oxide radical scavenging activity at 30 ug/ml after 150 mins; procedure, shortened: as §1
[11] = Antioxidant activity assessed as nitric oxide radical scavenging activity at 25 ug/ml after 150 mins; procedure, shortened: as §1

| Compound | Activity (Mus musculus) [%] | Activity [1] | Activity (Rattus norvegicus [2]) [%] | Activity [3] | Activity [4] | Activity (Rattus norvegicus [5]) [%] | Activity [6] | Activity [7] | Activity (Rattus norvegicus [8]) [%] | Activity [9] | Activity [10] | Activity [11] | IC50 [9] [µg/mL] |
| --- | --- | --- | --- | --- | --- | --- | --- | --- | --- | --- | --- | --- | --- |
| COC(=O)c1c(Nc2ccc(Cl)cc2)sc(C(=O)c2ccc(C)cc2)c1C | 43 | inactive | 66 | inactive | inactive | 26 | inactive | inactive | 34 | inactive | inactive | inactive | – |
| Cc1ccc(C(=O)c2sc(Nc3ccc(Cl)cc3)c(C(=O)O)c2C)cc1 | 24 | inactive | 68 | inactive | inactive | 59 | inactive | inactive | 63 | inactive | inactive | inactive | – |
| COC(=O)c1c(Nc2ccc(F)cc2)sc(/C(=N/O)c2ccc(OC)cc2)c1C | – | – | 25 | – | – | 30 | – | – | 20 | – | – | – | – |
| Cc1ccc(Nc2sc(C(=O)c3ccc(C)cc3)c(C)c2C(=O)O)cc1 | 18 | inactive | 38 | inactive | inactive | 38 | inactive | inactive | 35 | inactive | inactive | inactive | – |
| COC(=O)c1c(Nc2ccc(F)cc2)sc(C(=O)c2ccc(OC)cc2)c1C | 40 | 14% | 53 | 15.2% | 25.6% | 58 | 5.28% | 18.1% | 36 | – | 23.2% | 20.2% | 74.17 (≈ 186 µM) |
| Cc1ccc(C(=O)c2sc(Nc3ccc(F)cc3)c(C(=O)O)c2C)cc1 | 22 | inactive | 44 | inactive | inactive | 42 | inactive | inactive | 38 | inactive | inactive | inactive | – |
| COC(=O)c1c(Nc2ccc(Cl)cc2)sc(/C(=N\O)c2ccc(C)cc2)c1C | – | – | 29 | – | – | 42 | – | – | 13 | – | – | – | – |
| COc1ccc(C(=O)c2sc(Nc3ccccc3)c(C(=O)O)c2C)cc1 | 30 | 24.7% | 80 | 36.5% | 61.2% | 70 | 19.6% | 41.2% | 79 | – | 59.5% | 52.6% | 25.2 (≈ 68.6 µM) |
| COc1ccc(C(=O)c2sc(Nc3ccc(F)cc3)c(C(=O)O)c2C)cc1 | 28 | 0.98% | 57 | 1.98% | 12.8% | 54 | 0.1% | 3.58% | 57 | – | 10.5% | 8.36% | 118.32 (≈ 307 µM) |
| Cc1ccc(C(=O)c2sc(Nc3ccccc3)c(C(=O)O)c2C)cc1 | 17 | 0.85% | 47 | 1.25% | 5.55% | 42 | 0.26% | 2.68% | 45 | – | 5.13% | 4.35% | 259.47 (≈ 738 µM) |
| COC(=O)c1c(Nc2ccccc2)sc(C(=O)c2ccc(OC)cc2)c1C | 55 | 18% | 70 | 28.6% | 63% | 73 | 13.3% | 32.4% | 69 | – | 48.1% | 36.9% | 30.08 (≈ 78.9 µM) |
| COC(=O)c1c(Nc2ccc(F)cc2)sc(C(=O)c2ccc(C)cc2)c1C | 37 | inactive | 46 | inactive | inactive | 23 | inactive | inactive | 38 | inactive | inactive | inactive | – |
| COC(=O)c1c(Nc2ccc(C)cc2)sc(C(=O)c2ccc(OC)cc2)c1C | 45 | inactive | 63 | inactive | inactive | 70 | inactive | inactive | 50 | inactive | inactive | inactive | – |
| CC(C)Cc1ccc(C(C)C(=O)O)cc1 (stereo not drawn) [IBUPROFEN] | 60 | – | 33 | – | – | – | – | – | – | – | – | – | – |
| COC(=O)c1c(Nc2ccc(OC)cc2)sc(C(=O)c2ccc(OC)cc2)c1C | 40 | 5.9% | 72 | 7.8% | 25.1% | 76 | 4.29% | 12% | 71 | – | 20.5% | 15.4% | 72.21 (≈ 175 µM) |
| COc1ccc(Nc2sc(C(=O)c3ccc(OC)cc3)c(C)c2C(=O)O)cc1 | 22 | 23.5% | 75 | 30.6% | 51% | 69 | 20.1% | 32.5% | 72 | – | 41.2% | 38.5% | 36.57 (≈ 92 µM) |
| COC(=O)c1c(Nc2ccc(C)cc2)sc(/C(=N/O)c2ccc(OC)cc2)c1C | – | – | 27 | – | – | 30 | – | – | 22 | – | – | – | – |
| COC(=O)c1c(Nc2ccc(Cl)cc2)sc(/C(=N/O)c2ccc(OC)cc2)c1C | – | – | 12 | – | – | 30 | – | – | 3 | – | – | – | – |
| COC(=O)c1c(Nc2ccccc2)sc(/C(=N/O)c2ccc(OC)cc2)c1C | – | – | 38 | – | – | 34 | – | – | 5 | – | – | – | – |
| COC(=O)c1c(Nc2ccc(Cl)cc2)sc(C(=O)c2ccc(OC)cc2)c1C | 60 | inactive | 40 | inactive | inactive | 39 | inactive | inactive | 42 | inactive | inactive | inactive | – |
| COC(=O)c1c(Nc2ccccc2)sc(/C(=N/O)c2ccc(C)cc2)c1C | – | – | 21 | – | – | 30 | – | – | 13 | – | – | – | – |
